The values below come from ChEMBL document CHEMBL4043163, “Methyl propiolate and 3-butynone: Starting points for synthesis of amphiphilic 1,2,3-triazole peptidomimetics for antimicrobial evaluation” (Bioorg Med Chem, 2017).

Activity calls are given as the source filed them. The rule behind the calls is not given here.

The subject of one data set is Streptococcus agalactiae. Description: Antimicrobial activity against Streptococcus agalactiae ATCC 12386 assessed as growth inhibition incubated overnight at 37degC by visual and photometry based method. In kind it is functional.
Data set [1] relates to Escherichia coli. Briefly: Antimicrobial activity against Escherichia coli ATCC 25922 assessed as growth inhibition incubated overnight at 37degC by visual and photometry based method. In kind it is functional.
For data set [2], the system named is Enterococcus faecalis. Description: Antimicrobial activity against Enterococcus faecalis ATCC 29212 assessed as growth inhibition incubated overnight at 37degC by visual and photometry based method. In kind it is functional.
In data set [3] the test system is Staphylococcus aureus. Description: Antimicrobial activity against Staphylococcus aureus ATCC 25923 assessed as growth inhibition incubated overnight at 37degC by visual and photometry based method. In kind it is functional.
Data set [4] concerns Pseudomonas aeruginosa. Description: Antimicrobial activity against Pseudomonas aeruginosa ATCC 27853 assessed as growth inhibition incubated overnight at 37degC by visual and photometry based method. In kind it is functional.
The test system of the next data set is HepG2. Briefly: Cytotoxicity against human HepG2 cells incubated for 24 hrs by CellTiter 96 aqueous one solution reagent based assay. In kind it is cell-based. Particulars: HepG2, 24 h. An outline of the steps: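 HepG2 seeded 20,000 cells/well overnight, then exposed 24 h to a concentration range in serum-free MEM Earle's (gentamycin, NEAA, pyruvate, alanyl-glutamine); MTS reagent 1 h, absorbance 485 nm; % survival versus medium and Triton X-100 controls; EC50 from four-parameter normalized nonlinear regression.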

For data set [5], the system named is Staphylococcus epidermidis. Briefly: Inhibition of biofilm formation of Staphylococcus epidermidis incubated overnight at 37degC by crystal violet based assay. In kind it is functional.
Data set [6] in a line: Selectivity index, ratio of EC50 for human HepG2 cells to MIC for Streptococcus agalactiae ATCC 12386. The conditions noted are these: read-out: Selectivity Index. In kind it is toxicity. The procedure, abridged: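 Selectivity index computed as HepG2 EC50 (24 h MTS assay) divided by S. agalactiae MIC.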
The test system of data set [7] is Pseudomonas aeruginosa. Description: Antimicrobial activity against Pseudomonas aeruginosa ATCC 27853 assessed as growth inhibition =<64 ug/ml incubated overnight at 37degC by visual and photometry based method. The class given is functional.
Data set [8] deals with Enterococcus faecalis. Description: Antimicrobial activity against Enterococcus faecalis ATCC 29212 assessed as growth inhibition at =<64 ug/ml incubated overnight at 37degC by visual and photometry based method. In kind it is functional.
For data set [9], the system named is Staphylococcus aureus. Description: Antimicrobial activity against Staphylococcus aureus ATCC 25923 assessed as growth inhibition =<64 ug/ml incubated overnight at 37degC by visual and photometry based method. The class given is functional.
The test system of data set [10] is Escherichia coli. Briefly: Antimicrobial activity against Escherichia coli ATCC 25922 assessed as growth inhibition =<64 ug/ml incubated overnight at 37degC by visual and photometry based method. The class given is functional.

In the case of `CCCCCCCn1cc(C(=O)NCCN)nn1`, the MIC entry with Streptococcus agalactiae, with Escherichia coli [1], with Enterococcus faecalis [2], in the data set with Staphylococcus aureus [3] and in the data set with Pseudomonas aeruginosa [4] was “inactive” each time.
In general, EC50 refers to the concentration needed to bring the measured effect to its halfway point. Low readings indicate greater potency, high ones weaker potency. For the compound `CC(C)(C)c1cc(-n2cc(C(=O)NCCNC(=N)N)nn2)cc(C(C)(C)C)c1.Cl`, the MIC was determined as 8 µg/mL with Streptococcus agalactiae; 16 µg/mL with Escherichia coli [1]; 16 µg/mL in the data set with Enterococcus faecalis [2]; 4 µg/mL in data set [5]; 8 µg/mL in the data set with Staphylococcus aureus [3]; 16 µg/mL with Pseudomonas aeruginosa [4]. In addition, in the data set with HepG2, it took 31.3 µg/mL to reach a half-maximal effect (EC50). The selectivity ratio in data set [6] was determined as 3.91.
For the compound `CC(C)(C)c1ccc(Cn2cc(C(=O)N3CCNCC3)nn2)cc1`, the MIC entry in the data set on Streptococcus agalactiae, in the data set on Escherichia coli [1], with Enterococcus faecalis [2], with Staphylococcus aureus [3] and with Pseudomonas aeruginosa [4] was “inactive” in each case.
For `CC(C)(C)c1cc(Cn2cc(C(=O)N3CCNCC3)nn2)cc(C(C)(C)C)c1.Cl`, the MIC in the data set on Streptococcus agalactiae, in the data set on Escherichia coli [1] and with Staphylococcus aureus [3] was 64 µg/mL in each case. Besides, the “growth inhibition (GI)” value in the data set on Pseudomonas aeruginosa [7] and in the data set on Enterococcus faecalis [8] was “inactive” each time.
`CN1CCN(C(=O)c2cn(Cc3ccc(C(C)(C)C)cc3)nn2)CC1`: the MIC entry with Streptococcus agalactiae, in the data set with Escherichia coli [1], in the data set on Enterococcus faecalis [2], in the data set on Staphylococcus aureus [3] and in the data set with Pseudomonas aeruginosa [4] was “inactive” each time.
For the compound `O=C(c1cn(C23CC4CC(CC(C4)C2)C3)nn1)N1CCNCC1`, the MIC result in the data set with Streptococcus agalactiae, in the data set with Escherichia coli [1], in the data set with Enterococcus faecalis [2], in the data set on Staphylococcus aureus [3] and in the data set with Pseudomonas aeruginosa [4] was “inactive” throughout.
Consider `CCCCCCCOc1ccc(-n2cc(/C(C)=N/NC(=N)N)nn2)cc1.O=C(O)C(F)(F)F`, for which the MIC in the data set on Streptococcus agalactiae worked out at 8 µg/mL; in the data set with Escherichia coli [1], 16 µg/mL; with Enterococcus faecalis [2] it was 32 µg/mL; in data set [5], 8 µg/mL; in the data set with Pseudomonas aeruginosa [4] it was 64 µg/mL. The “growth inhibition (GI)” value in the data set with Staphylococcus aureus [9] is “inactive”. The compound also gave an EC50 with HepG2 of 2 µg/mL. Moreover, the selectivity ratio in data set [6] was 0.25.
With `NCCNC(=O)c1cn(C23CC4CC(CC(C4)C2)C3)nn1`, the MIC result in the data set with Streptococcus agalactiae, with Escherichia coli [1], with Enterococcus faecalis [2], in the data set with Staphylococcus aureus [3] and in the data set with Pseudomonas aeruginosa [4] was “inactive” throughout.
As to `CC(C)(C)c1cc(Cn2cc(C(=O)NCCNC(=N)N)nn2)cc(C(C)(C)C)c1.Cl`, the MIC in the data set on Streptococcus agalactiae was determined as 16 µg/mL; with Escherichia coli [1], 64 µg/mL; with Enterococcus faecalis [2], 64 µg/mL; in the data set with Staphylococcus aureus [3], 32 µg/mL; in the data set on Pseudomonas aeruginosa [4], 32 µg/mL.
`C/C(=N\NC(=N)N)c1cn(-c2cc(C(C)(C)C)cc(C(C)(C)C)c2)nn1.O=C(O)C(F)(F)F`: the MIC is 2 µg/mL in the data set on Streptococcus agalactiae; 4 µg/mL with Escherichia coli [1]; 4 µg/mL in the data set on Enterococcus faecalis [2]; 4 µg/mL in data set [5]; 4 µg/mL with Staphylococcus aureus [3]; 16 µg/mL with Pseudomonas aeruginosa [4]. In the data set with HepG2, this compound showed an EC50 of 2.6 µg/mL. Also, the selectivity ratio in [6] is 1.32.
On to `CCCCCCCn1cc(C(=O)N2CCNCC2)nn1`, for which the MIC result in the data set with Streptococcus agalactiae, in the data set on Escherichia coli [1], in the data set on Enterococcus faecalis [2], in the data set with Staphylococcus aureus [3] and in the data set with Pseudomonas aeruginosa [4] was “inactive” in each case.
As to `CN1CCN(C(=O)c2cn(Cc3cc(C(C)(C)C)cc(C(C)(C)C)c3)nn2)CC1`, the MIC result with Streptococcus agalactiae, with Escherichia coli [1], in the data set on Enterococcus faecalis [2], in the data set on Staphylococcus aureus [3] and in the data set with Pseudomonas aeruginosa [4] was “inactive” throughout.
Consider `CC(C)(C)c1ccc(Cn2cc(C(=O)NCCN)nn2)cc1`, for which the MIC entry in the data set with Streptococcus agalactiae, in the data set with Escherichia coli [1], with Enterococcus faecalis [2], in the data set on Staphylococcus aureus [3] and in the data set on Pseudomonas aeruginosa [4] was “inactive” each time.
Turning to GENTAMICIN, the MIC with Streptococcus agalactiae came out at 4 µg/mL; in the data set on Enterococcus faecalis [2], 10 µg/mL; in the data set with Staphylococcus aureus [3], 0.13 µg/mL.
In the case of `C/C(=N\NC(=N)N)c1cn(Cc2cc(C(C)(C)C)cc(C(C)(C)C)c2)nn1.Cl`, the MIC came to 4 µg/mL with Streptococcus agalactiae; 8 µg/mL in the data set on Escherichia coli [1]; 8 µg/mL in the data set with Enterococcus faecalis [2]; 4 µg/mL in data set [5]; 4 µg/mL in the data set on Staphylococcus aureus [3]; 8 µg/mL in the data set on Pseudomonas aeruginosa [4]. The compound also came in with an EC50 in the data set on HepG2 of 2.3 µg/mL. The selectivity ratio in data set [6] is 0.57.
As to `CC(C)(C)c1cc(COc2ccc(-n3cc(C(=O)NCCNC(=N)N)nn3)cc2)cc(C(C)(C)C)c1.Cl`, the MIC in the data set with Streptococcus agalactiae is 4 µg/mL; in the data set on Enterococcus faecalis [2], 16 µg/mL; in data set [5], 2 µg/mL; in the data set on Staphylococcus aureus [3], 8 µg/mL. Moreover, in the data set with HepG2, the response was half-maximal at 16.2 µg/mL (EC50). Moreover, the “growth inhibition (GI)” value in the data set on Pseudomonas aeruginosa [7] and in the data set on Escherichia coli [10] was “inactive” in each case. The selectivity ratio in [6] was determined as 4.04.
`CN1CCN(C(=O)c2cn(C34CC5CC(CC(C5)C3)C4)nn2)CC1`: the MIC result in the data set on Streptococcus agalactiae, in the data set on Escherichia coli [1], in the data set with Enterococcus faecalis [2], in the data set on Staphylococcus aureus [3] and with Pseudomonas aeruginosa [4] was “inactive” in each case.
Turning to `CCCCCCCn1cc(C(=O)N2CCN(C(=N)N)CC2)nn1`, the MIC entry in the data set with Streptococcus agalactiae, with Escherichia coli [1], in the data set on Enterococcus faecalis [2], in the data set on Staphylococcus aureus [3] and with Pseudomonas aeruginosa [4] was “inactive” each time.
Regarding `CC(C)(C)c1cc(Cn2cc(C(=O)NCCN)nn2)cc(C(C)(C)C)c1.Cl`, the MIC stood at 64 µg/mL in the data set with Streptococcus agalactiae, 32 µg/mL in the data set with Escherichia coli [1], 64 µg/mL in the data set on Staphylococcus aureus [3] and 64 µg/mL in the data set with Pseudomonas aeruginosa [4]. In addition, the “growth inhibition (GI)” value with Enterococcus faecalis [8] was “inactive”.
With `N=C(N)NCCNC(=O)c1cn(C23CC4CC(CC(C4)C2)C3)nn1`, the MIC result in the data set on Streptococcus agalactiae, with Escherichia coli [1], with Enterococcus faecalis [2], with Staphylococcus aureus [3] and in the data set with Pseudomonas aeruginosa [4] was “inactive” each time.
Regarding `CC(C)(C)c1ccc(Cn2cc(C(=O)NCCNC(=N)N)nn2)cc1`, the MIC result in the data set on Streptococcus agalactiae, with Escherichia coli [1], with Enterococcus faecalis [2], in the data set with Staphylococcus aureus [3] and in the data set on Pseudomonas aeruginosa [4] was “inactive” each time.
Take `CCCCCCCn1cc(C(=O)N2CCN(C)CC2)nn1`: the MIC entry with Streptococcus agalactiae, with Escherichia coli [1], in the data set with Enterococcus faecalis [2], in the data set with Staphylococcus aureus [3] and in the data set with Pseudomonas aeruginosa [4] was “inactive” in each case.
On to `CCCCCCCn1cc(C(=O)NCCNC(=N)N)nn1`, for which the MIC entry in the data set with Streptococcus agalactiae, in the data set on Escherichia coli [1], in the data set on Enterococcus faecalis [2], in the data set on Staphylococcus aureus [3] and in the data set on Pseudomonas aeruginosa [4] was “inactive” in each case.
As to `CC(C)(C)c1cc(COc2ccc(-n3cc(C(=O)NCCN)nn3)cc2)cc(C(C)(C)C)c1.Cl`, the MIC in the data set with Streptococcus agalactiae came out at 2 µg/mL; with Enterococcus faecalis [2] it was 8 µg/mL; in data set [5], 8 µg/mL; in the data set with Pseudomonas aeruginosa [4], 16 µg/mL. For the same compound, the “growth inhibition (GI)” value in the data set on Staphylococcus aureus [9] and in the data set with Escherichia coli [10] was “inactive” in each case. Further, the EC50 in the data set on HepG2 was found to be 2.9 µg/mL. Moreover, the selectivity ratio in data set [6] was 1.44.
In the case of `CC(C)(C)c1cc(Cn2cc(C(=O)N3CCN(C(=N)N)CC3)nn2)cc(C(C)(C)C)c1.Cl`, the MIC was 32 µg/mL in the data set on Streptococcus agalactiae, 64 µg/mL in the data set with Staphylococcus aureus [3] and 64 µg/mL in the data set on Pseudomonas aeruginosa [4]. The “growth inhibition (GI)” value in the data set on Escherichia coli [10] and in the data set with Enterococcus faecalis [8] was “inactive” in each case.
On to `N=C(N)N1CCN(C(=O)c2cn(C34CC5CC(CC(C5)C3)C4)nn2)CC1`, for which the MIC result with Streptococcus agalactiae, in the data set with Escherichia coli [1], in the data set with Enterococcus faecalis [2], in the data set with Staphylococcus aureus [3] and in the data set with Pseudomonas aeruginosa [4] was “inactive” each time.
Consider `CCCCCCCOc1ccc(-n2cc(C(=O)NCCNC(=N)N)nn2)cc1.Cl`, for which the MIC with Streptococcus agalactiae was determined as 8 µg/mL; in the data set with Escherichia coli [1], 8 µg/mL; with Enterococcus faecalis [2] it was 16 µg/mL; in data set [5], 4 µg/mL; with Staphylococcus aureus [3], 4 µg/mL; with Pseudomonas aeruginosa [4] it was 8 µg/mL. In the data set on HepG2, this compound displayed an EC50 of 23.8 µg/mL. Further, in data set [6], the selectivity ratio was found to be 2.97.
In the case of `CCCCCCCOc1ccc(-n2cc(C(=O)NCCN)nn2)cc1.Cl`, the MIC in the data set on Streptococcus agalactiae came to 8 µg/mL; in data set [5] it was 4 µg/mL; with Staphylococcus aureus [3] it was 4 µg/mL; in the data set on Pseudomonas aeruginosa [4], 16 µg/mL. This compound showed an EC50 with HepG2 of 3.5 µg/mL. In addition, the selectivity ratio in data set [6] is 0.44. In addition, the “growth inhibition (GI)” value with Escherichia coli [10] and in the data set on Enterococcus faecalis [8] was “inactive” each time.
